Measured values taken from ChEMBL document CHEMBL2040751, “Discovery of PF-04449913, a Potent and Orally Bioavailable Inhibitor of Smoothened” (ACS Med Chem Lett, 2012).
≈ marks a conversion by molar mass, not a printed value.

What was measured:
Protein smoothened = Protein smoothened (Mus musculus, UniProt P56726); assay: Inhibition of Smo in mouse C3H10T1/2 cells using human recombinant SHH assessed as effect on SMO/SHH transient transcriptional activation after 20 hrs by Gli-luciferase reporter assay; format: cell-based, C3H 10T1/2
Protein smoothened, sequence (P56726 whole entry): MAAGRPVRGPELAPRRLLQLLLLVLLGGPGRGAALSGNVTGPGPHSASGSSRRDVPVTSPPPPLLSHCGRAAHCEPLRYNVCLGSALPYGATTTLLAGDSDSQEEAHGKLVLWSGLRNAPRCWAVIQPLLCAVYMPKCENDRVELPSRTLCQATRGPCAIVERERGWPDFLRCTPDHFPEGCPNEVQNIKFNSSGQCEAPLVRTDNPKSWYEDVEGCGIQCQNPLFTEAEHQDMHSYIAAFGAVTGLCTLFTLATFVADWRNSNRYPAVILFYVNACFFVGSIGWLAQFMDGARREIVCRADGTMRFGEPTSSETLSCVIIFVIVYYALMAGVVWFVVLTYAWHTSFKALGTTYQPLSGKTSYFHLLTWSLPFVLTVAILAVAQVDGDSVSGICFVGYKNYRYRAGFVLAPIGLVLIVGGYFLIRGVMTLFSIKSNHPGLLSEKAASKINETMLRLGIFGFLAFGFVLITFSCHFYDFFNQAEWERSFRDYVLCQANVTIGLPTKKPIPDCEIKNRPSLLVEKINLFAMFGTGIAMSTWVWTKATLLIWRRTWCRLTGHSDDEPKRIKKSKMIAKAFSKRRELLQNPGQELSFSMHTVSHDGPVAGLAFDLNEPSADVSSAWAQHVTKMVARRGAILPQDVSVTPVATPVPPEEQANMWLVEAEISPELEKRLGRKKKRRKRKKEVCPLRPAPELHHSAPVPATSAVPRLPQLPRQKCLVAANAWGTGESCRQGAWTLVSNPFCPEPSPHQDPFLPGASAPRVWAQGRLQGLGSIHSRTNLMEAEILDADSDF

[1] = target: Protein smoothened (Mus musculus) (UniProt P56726); assay: Potency ratio, ratio of IC50 for compound to IC50 for compound 1 in mouse C3H10T1/2 cells by SMO/SHH transient transcriptional activation based Gli-luciferase reporter assay; format: cell-based; details: C3H 10T1/2
Protein smoothened (Mus musculus), sequence (P56726 whole entry): as above

[2] = Aqueous solubility of the compound; format: physicochemical; details: buffer
[3] = Chemical solubility of the compound in PBS at pH 6.5; format: physicochemical
[4] = Chemical solubility of the compound in SGN at pH 1.2; format: physicochemical
[5] = Plasma clearance in rat at 2 mg/kg, iv dosed in 20% PEG400/80% H2O; format: ADME, organism-based; design: dose 2 mg/kg, route intravenous
How it was run: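 Single IV dose of 2 mg/kg formulated in 20% PEG400/80% H2O. Plasma clearance was determined.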

[6] = Oral bioavailability in rat at 5 mg/kg dosed in 0.5% methylcellulose in water; format: ADME, organism-based; details: in vivo
How it was run: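 Oral dosing at 5 mg/kg, formulated in 0.5% methylcellulose in water.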

[7] = Apparent permeability of the compound across apical to basolateral side in human Caco2 cells; format: ADME, cell-based; details: Caco-2
[8] = Apparent permeability of the compound across basolateral to apical side in human Caco2 cells; format: ADME, cell-based; details: Caco-2

Structure (SMILES) | IC50 (Protein smoothened) | Ratio IC50 [1] | other results
CN1CC[C@@H](NC(=O)Nc2cccnc2)C[C@@H]1c1nc2ccccc2[nH]1 | 191 nM | > 50 | –
CN1CC[C@@H](NC(=O)Nc2ccc(C#N)cc2)C[C@@H]1c1nc2ccccc2[nH]1.Cl.O | – | – | solubility [2]: 20 µg/mL; solubility [3]: 1150 µg/mL; solubility [4]: > 69 mg/mL
O=C(N[C@@H]1CCC[C@H](c2nc3ccccc3[nH]2)C1)c1ccc2c(c1)OCCO2 | 88 nM | 18 | solubility [2]: 37 µg/mL (≈ 98 µM); clearance [5]: 33 mL/min/kg; bioavailability [6]: 4%; Papp A→B [7]: 85 ×10⁻⁶ cm/s; Papp B→A [8]: 65 ×10⁻⁶ cm/s
CN1CC[C@@H](NC(=O)Nc2ccc(C#N)cc2)C[C@@H]1c1nc2ccccc2[nH]1 | – | > 50 | –
CN1CC[C@@H](NC(=O)Nc2ccc(C(F)(F)F)cc2)C[C@@H]1c1nc2ccccc2[nH]1 | 5 nM | > 50 | –
CN1CC[C@@H](NC(=O)Nc2ccc(Cl)cc2)C[C@@H]1c1nc2ccccc2[nH]1 | 20 nM | > 50 | –
CN1CC[C@@H](NC(=O)Nc2ccccc2)C[C@@H]1c1nc2ccccc2[nH]1 | 103 nM | > 50 | –
